Active and inactive are the calls of the source. No cut-off for these calls is given here.
Assays:
Saccharomyces cerevisiae [1] = experiment: Antifungal activity against Saccharomyces cerevisiae DSY 415 overexpressing Candida albicans MDR1 at 12.8 uM; format: functional, organism-based
SK-OV-3 = experiment: Cytotoxicity against human SKOV3 cells; format: functional, cell-based
Outline: (§1)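 Human cancer cell lines (KB, SK-MEL, BT-549, SK-OV-3) tested alongside non-cancerous Vero cells, with test agent concentrations up to 35 μM.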

Vero = experiment: Cytotoxicity against african green monkey Vero cells up to 35 uM; format: cell-based; details: chlorocebus sabaeus
Saccharomyces cerevisiae [2] = experiment: Antifungal activity against null pump Saccharomyces cerevisiae DSY 390; format: functional, organism-based
Outline: (§2)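 Growth inhibition of S. cerevisiae strains with efflux pumps overexpressed (CDR1 or MDR1, DSY 415) or no pump (DSY 390) was measured across a dose range of test agent alone. IC50 was read from the dose-response curves.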

Nakaseomyces glabratus = experiment: Antifungal activity against Candida glabrata; format: functional, organism-based
Saccharomyces cerevisiae [3] = experiment: Antifungal activity against Saccharomyces cerevisiae DSY 415 overexpressing Candida albicans CDR1 at 12.8 uM; format: functional, organism-based
Pichia kudriavzevii = experiment: Antifungal activity against Candida krusei; format: functional, organism-based
Saccharomyces cerevisiae [4] = experiment: Potentiation of fluconazole-induced antifungal activity against Saccharomyces cerevisiae DSY 415 overexpressing Candida albicans CDR1 assessed as fractional inhibitory concentration at 22.5 uM; format: functional
Outline: (§3)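 Fluconazole dose-response curves were run alone and with a fixed concentration of second agent (22.5, 6.0 or 12.8 μM). Strains were S. cerevisiae null pump DSY 390 and DSY 415 overexpressing C. albicans CDR1 or MDR1. Growth inhibition was the read-out, and the fractional inhibitory concentration was derived from it.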

BT-549 = experiment: Cytotoxicity against human BT549 cells; format: functional, cell-based; outline: as §1
SK-MEL = experiment: Cytotoxicity against human SK-MEL cells; format: functional, cell-based; outline: as §1
KB = experiment: Cytotoxicity against human KB cells; format: functional, cell-based; outline: as §1
Aspergillus fumigatus = experiment: Antifungal activity against Aspergillus fumigatus; format: functional, organism-based
Candida albicans = experiment: Antifungal activity against Candida albicans; format: functional, organism-based
Saccharomyces cerevisiae [5] = experiment: Antifungal activity against Saccharomyces cerevisiae DSY 415 overexpressing Candida albicans MDR1 at 67.4 uM; format: functional, organism-based
Saccharomyces cerevisiae [6] = experiment: Antifungal activity against null pump Saccharomyces cerevisiae DSY 390 at 67.4 uM; format: functional, organism-based
Saccharomyces cerevisiae [7] = experiment: Potentiation of fluconazole-induced antifungal activity against null pump Saccharomyces cerevisiae DSY 390 assessed as fractional inhibitory concentration at 22.5 uM; format: functional
Outline: (§4)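 Pump-null S. cerevisiae DSY 390 was run in parallel with strains overexpressing C. albicans CDR1 or MDR1 efflux pumps. Growth-inhibition dose-response curves were recorded for fluconazole alone and for fluconazole with a fixed modulator concentration (22.5 or 6.0 μM). The interaction was expressed as a fractional inhibitory concentration (FIC) index.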

Saccharomyces cerevisiae [8] = experiment: Antifungal activity against Saccharomyces cerevisiae DSY 415 overexpressing Candida albicans CDR1 at 67.4 uM; format: functional, organism-based
Cryptococcus neoformans = experiment: Antifungal activity against Cryptococcus neoformans; format: functional, organism-based
Saccharomyces cerevisiae [9] = experiment: Antifungal activity against null pump Saccharomyces cerevisiae DSY 390 at 12.8 uM; format: functional, organism-based
Saccharomyces cerevisiae [10] = experiment: Potentiation of fluconazole-induced antifungal activity against Saccharomyces cerevisiae DSY 415 overexpressing Candida albicans MDR1 assessed as fractional inhibitory concentration at 22.5 uM; format: functional; outline: as §3
Saccharomyces cerevisiae [11] = experiment: Antifungal activity against Saccharomyces cerevisiae DSY 415 overexpressing Candida albicans CDR1; format: functional, organism-based; outline: as §2
Saccharomyces cerevisiae [12] = experiment: Antifungal activity against Saccharomyces cerevisiae DSY 415 overexpressing Candida albicans MDR1; format: functional, organism-based; outline: as §2
Saccharomyces cerevisiae [13] = experiment: Potentiation of fluconazole-induced antifungal activity against Saccharomyces cerevisiae DSY 415 overexpressing Candida albicans CDR1 assessed as fractional inhibitory concentration at 6.03 uM; format: functional; outline: as §3
Saccharomyces cerevisiae [14] = experiment: Potentiation of fluconazole-induced antifungal activity against null pump Saccharomyces cerevisiae DSY 390 assessed as fractional inhibitory concentration at 6.03 uM; format: functional; outline: as §4
Saccharomyces cerevisiae [15] = experiment: Potentiation of fluconazole-induced antifungal activity against Saccharomyces cerevisiae DSY 415 overexpressing Candida albicans MDR1 assessed as fractional inhibitory concentration at 6.03 uM; format: functional; outline: as §3
Saccharomyces cerevisiae [16] = experiment: Potentiation of fluconazole-induced antifungal activity against null pump Saccharomyces cerevisiae DSY 390 assessed as fractional inhibitory concentration at 12.8 uM; format: functional; outline: as §3
Saccharomyces cerevisiae [17] = experiment: Potentiation of fluconazole-induced antifungal activity against Saccharomyces cerevisiae DSY 415 overexpressing Candida albicans CDR1 assessed as fractional inhibitory concentration at 12.8 uM; format: functional; outline: as §3
Saccharomyces cerevisiae [18] = experiment: Potentiation of fluconazole-induced antifungal activity against Saccharomyces cerevisiae DSY 415 overexpressing Candida albicans MDR1 assessed as fractional inhibitory concentration at 12.8 uM; format: functional; outline: as §3

## CC(=O)OC[C@@]1(COS(=O)(=O)O)C(=O)CC[C@]23C[C@]24CC[C@]2(C)[C@@H]([C@H](C)CC(=O)CC(C)C)CC[C@@]2(C)[C@@H]4CC[C@@H]13 [CAPISTERONE A]
Saccharomyces cerevisiae [1]
  Activity: inactive
SK-OV-3
  Activity: inactive
Vero
  Activity: Not Active
Saccharomyces cerevisiae [2]
  IC50: > 67 µM
Nakaseomyces glabratus
  Activity: inactive
Saccharomyces cerevisiae [3]
  Activity: inactive
Pichia kudriavzevii
  Activity: inactive
Saccharomyces cerevisiae [4]
  FIC50: 0.33
BT-549
  Activity: inactive
SK-MEL
  Activity: inactive
KB
  Activity: inactive
Aspergillus fumigatus
  Activity: inactive
Candida albicans
  Activity: inactive
Saccharomyces cerevisiae [5]
  Activity: inactive
Saccharomyces cerevisiae [6]
  Activity: inactive
Saccharomyces cerevisiae [7]
  FIC50: 0.55
Saccharomyces cerevisiae [8]
  Activity: inactive
Cryptococcus neoformans
  Activity: inactive
Saccharomyces cerevisiae [9]
  Activity: inactive
Saccharomyces cerevisiae [10]
  FIC50: 0.08
Saccharomyces cerevisiae [11]
  IC50: > 67 µM
Saccharomyces cerevisiae [12]
  IC50: > 67 µM

## CC(C)CC(=O)C[C@@H](C)[C@H]1CC[C@@]2(C)[C@@H]3CC[C@H]4[C@](CO)(COS(=O)(=O)O)C(=O)CC[C@@]45C[C@@]35CC[C@]12C [CAPISTERONE B]
SK-OV-3
  Activity: inactive
Vero
  Activity: Not Active
Saccharomyces cerevisiae [13]
  FIC50: 0.33
Saccharomyces cerevisiae [2]
  IC50: 7 µM
Nakaseomyces glabratus
  Activity: inactive
Saccharomyces cerevisiae [14]
  FIC50: 0.5
Saccharomyces cerevisiae [15]
  FIC50: 0.15
Pichia kudriavzevii
  Activity: inactive
BT-549
  Activity: inactive
SK-MEL
  Activity: inactive
KB
  Activity: inactive
Aspergillus fumigatus
  Activity: inactive
Candida albicans
  Activity: inactive
Cryptococcus neoformans
  Activity: inactive
Saccharomyces cerevisiae [11]
  IC50: 7 µM
Saccharomyces cerevisiae [12]
  IC50: 7 µM

## CC(C)[C@@H]1OC(=O)[C@@H](Cc2ccccc2)N(C)C(=O)[C@H](C(C)C)OC(=O)[C@@H](Cc2ccccc2)N(C)C(=O)[C@H](C(C)C)OC(=O)[C@@H](Cc2ccccc2)N(C)C1=O [BEAUVERICIN]
Saccharomyces cerevisiae [16]
  FIC50: 2.67
Saccharomyces cerevisiae [17]
  FIC50: 0.05
Saccharomyces cerevisiae [18]
  FIC50: 2
